Screens as filed in PubChem BioAssay.
A selection: hits, their analogues and other compounds. The true share with any hit is near 1.4%.
CSN deneddyl inh = blocks human CSN-mediated cullin deneddylation | 0.38% of 360,000 active | inhibition, % at 12.5 µM | Purified CSN, SCF-Nedd8-OG deneddylation, fluorescence polarization | AID 651999;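 active = pattern-corrected inhibition above about 35%, with an unprinted fluorescence ratio check between 0.5 and 1.5, limit read from the data, passing the limit was not always enough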
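Material: purified human Csn5 enzyme expressed in HEK293T cells / Medium: Tris buffer pH 7.5, NaCl, DTT, Tween-20, trehalose, ovalbumin / Compound dosing: 12.5 µM single point / Schedule: 90 min incubation of compound, enzyme and substrate at room temperature / Signal: fluorescence polarization of the substrate / Control set: no-enzyme wells high, enzyme-with-substrate wells low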
TPT1 inh = blocks Candida albicans tRNA 2'-phosphotransferase | recombinant caTPT1, FP RNA substrate dephosphorylation | inhibition, % at 5 µM | 0.81% of 300,000 active | AID 1962;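 active = inhibition above the mean of all tested compounds plus 3 SD, set per screening campaign, cut at about 24% in these data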
IDE act = boosts human insulin-degrading enzyme activity in HEK cells | P14735 | FAbeta-B cleavage, fluorescence polarization; 0% vehicle, 100% cell-free pure enzyme wells | activation, % at 5.96 µM | 0.073% of 340,000 active | AID 493087;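 active = activation above the mean of all tested compounds plus 3 SD, set per screening campaign, cut at about 17% in these data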
IDE inh = cellular human IDE inhibition; inhibition, % at 5.59 µM; HEK cells, FAbetaB cleavage, fluorescence polarization; P14735; 0.41% of 320,000 active;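 active = percent inhibition above the average of all tested compounds plus 3 SD, set per screening campaign, cut at about 16% in these data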;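 also: IDE supplied by intact live HEK cells; FP after avidin binding of uncleaved biotin substrate so inhibition keeps polarization high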
HNF4A DNA FP = change in binding of human HNF4 alpha to DNA. HNF4a-FITC DNA binding, fluorescence polarization, 1 h. activity change, % at 10 µM. 0.3% of 360,000 active. P41235; in the data active = activity change above about 30%, passing the limit was not always enough
CSN deneddyl val = validation of inhibitors of human CSN-mediated cullin deneddylation; shares compounds with CSN deneddyl inh; Csn5 deneddylation of SCF-Nedd8OG, fluorescence polarization, 90 min; inhibition, % at 16.6 µM; 62% of 540 active; in the data active = inhibition above about 50%
MMP2 cntr CSN = MMP-2 (human) inhibition, counter-screen for CSN hits; inhibition, % at 16.6 µM; shares compounds with CSN deneddyl inh; 33% of 540 active; recombinant MMP-2, FRET substrate fluorescence, 60 min;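 active = corrected plate-normalized z-score of 5 or more, or -5 or less, or inhibition of 15% or more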
Target sequence (P08253 whole entry, looked up): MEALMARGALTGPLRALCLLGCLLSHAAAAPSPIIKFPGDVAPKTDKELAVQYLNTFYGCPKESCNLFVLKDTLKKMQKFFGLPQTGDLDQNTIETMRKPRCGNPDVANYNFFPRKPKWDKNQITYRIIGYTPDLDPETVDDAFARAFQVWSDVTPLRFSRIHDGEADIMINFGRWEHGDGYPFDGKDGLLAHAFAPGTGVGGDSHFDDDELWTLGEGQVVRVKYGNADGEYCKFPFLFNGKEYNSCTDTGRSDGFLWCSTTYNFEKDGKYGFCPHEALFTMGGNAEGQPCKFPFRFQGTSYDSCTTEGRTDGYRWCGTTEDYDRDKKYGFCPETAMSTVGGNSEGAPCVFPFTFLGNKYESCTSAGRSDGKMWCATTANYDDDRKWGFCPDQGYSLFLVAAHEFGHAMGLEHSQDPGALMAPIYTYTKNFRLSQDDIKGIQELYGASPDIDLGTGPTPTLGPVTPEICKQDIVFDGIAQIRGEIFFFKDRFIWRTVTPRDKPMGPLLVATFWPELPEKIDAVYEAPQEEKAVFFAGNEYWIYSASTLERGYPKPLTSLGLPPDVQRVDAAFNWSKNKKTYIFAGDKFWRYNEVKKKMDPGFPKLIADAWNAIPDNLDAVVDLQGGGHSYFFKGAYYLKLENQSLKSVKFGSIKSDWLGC
Thrombin counter = thrombin (bovine) inhibition, counter-screen for CSN hits. shares compounds with CSN deneddyl inh. bovine thrombin cleavage of Ub4-pepOG, fluorescence polarization. inhibition, % at 16.6 µM. 49% of 540 active. AID 720656;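 active = inhibition at or above a set limit, with a fluorescence interference ratio between 0.5 and a set maximum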
Large screens that a line does not name were inactive (follow-up assays come after a bar, where shown).

CCOC(=O)C1=C(C)N=c2s/c(=C\c3ccc(OCC(=O)O)cc3)c(=O)n2C1c1ccc(Cl)cc1 (stereo not drawn)	none (no result: TPT1 inh, IDE inh)
CC(=O)Nc1c([N+](=O)[O-])cc2c3c(cccc13)CC2	none (no result: TPT1 inh, IDE act, IDE inh)
CSc1nc(-c2ccc(C)cc2)[nH]c1S(=O)(=O)c1ccccc1	none
Cn1ccc2cc3c(cc21)CCN3C(=O)Nc1cccnc1	CSN deneddyl inh 102.1 | CSN deneddyl val 61.2 | MMP2 cntr CSN -41.3 | Thrombin counter inactive
CC(=O)c1ccc(OCC(=O)Nc2nnc(C3CC3)s2)cc1	none (no result: TPT1 inh, IDE act, IDE inh)
N#C/C(=C\Nc1ccc2cn[nH]c2c1)c1nc(-c2ccc(Cl)cc2)cs1	none
CN1/C(=C/C=C(C#N)C#N)C(C)(C)c2ccccc21	none
C#CCN1C(=O)S/C(=C\c2ccc(-c3ccc(C(=O)O)cc3C)o2)C1=O	CSN deneddyl inh 38.7 | MMP2 cntr CSN inactive | Thrombin counter 37.3
Cc1ccc(C(=O)O)cc1-c1ccc(/C=C2/NC(=O)N(c3ccccc3)C2=O)o1	CSN deneddyl inh 40.8 | MMP2 cntr CSN inactive | Thrombin counter 20.7
CCNc1nnc(SCC(=O)N2c3ccccc3NC(=O)CC2C)s1 (stereo not drawn)	none (no result: TPT1 inh)
CSc1nc2ccc3nc(NC(=O)c4ccc(Cl)s4)sc3c2s1	none
COc1cc(OC)c(-c2c3cc(O)c(=O)cc-3oc3cc(O)c(O)cc23)cc1OC	CSN deneddyl inh 80.5, IDE act 40.7 | MMP2 cntr CSN active | Thrombin counter inactive
COc1cc(/C=C2\COC/C(=C\c3ccc(O)c(OC)c3)C2=O)ccc1O	none
COc1ccc(CCNC(=O)COC(=O)c2sc(C)nc2C)cc1	none (no result: TPT1 inh)
COC(=O)[C@]12CCCCC=C1N(CCc1ccc(OC)c(OC)c1)C(=O)[C@H](CC(=O)NCCCCc1ccccc1)C2	none (no result: TPT1 inh, IDE act, IDE inh)
CCCCn1c(NC(=O)c2ccccc2)c(C#N)c2nc3ccccc3nc21	CSN deneddyl inh 69.1, HNF4A DNA FP 85.4 (no result: TPT1 inh, IDE inh) | CSN deneddyl val inactive | MMP2 cntr CSN inactive | Thrombin counter inactive
CCOC(=O)C(C)N1C(=O)S/C(=C\c2ccc(-c3ccccc3C(=O)O)o2)C1=O (stereo not drawn)	CSN deneddyl inh 48.1 | MMP2 cntr CSN 25.3 | Thrombin counter inactive
Cc1cccc(N=C2NC(=O)/C(=C/C=C/c3ccco3)S2)c1C	CSN deneddyl inh 58.3 | CSN deneddyl val 63.3 | MMP2 cntr CSN 17.6 | Thrombin counter 37.5
N#Cc1c(NC(=O)CSc2nnc(-c3ccco3)n2-c2ccccc2)sc2c1CCC2	none
Nc1nc(SCC(=O)NCC2CCCO2)[nH]c(=O)c1NC(=O)c1ccc(F)c(F)c1 (stereo not drawn)	none
CCN1/C(=C/c2ccc3cc(C)ccc3[n+]2CC)Sc2cc(C)c(C)cc21	CSN deneddyl inh 50.2, HNF4A DNA FP 106.9 (no result: TPT1 inh, IDE inh) | CSN deneddyl val inactive | MMP2 cntr CSN inactive | Thrombin counter inactive
C=C1C(=O)C2=CC1CCC(=O)C1(C)CCC(OC(C)=O)C(C)(C)C1CC2O (stereo not drawn)	none (no result: TPT1 inh, IDE inh)
Fc1cccc(Cc2c(-c3ccco3)nc3c4ccccc4ccn23)c1	CSN deneddyl inh 49.0 (no result: TPT1 inh, IDE act, IDE inh) | CSN deneddyl val 69.5 | MMP2 cntr CSN inactive | Thrombin counter 19.7
N#C/C(=C\c1ccc(N2CCOCC2)c([N+](=O)[O-])c1)c1nc2ccccc2[nH]1	none
O=C(N/N=C/c1ccc([N+](=O)[O-])o1)c1cc(-c2ccc(-c3ccccc3)cc2)nc2ccccc12	none
CN(C)c1ccc(C=c2c3cc(O)ccc3n3c2cc(-c2ccccc2)[n+]3C)cc1	CSN deneddyl inh 137.8 (no result: TPT1 inh, IDE inh) | CSN deneddyl val inactive | MMP2 cntr CSN 100.2 | Thrombin counter 68.0
CC(C)(C)c1ccc(CC(=O)N2CCC2(C)C(=O)NS(=O)(=O)c2ccccc2Cl)cc1 (stereo not drawn)	none (no result: TPT1 inh, IDE act, IDE inh)
CN(C)c1ccc(-n2cccc2/C=C/[N+](=O)[O-])cc1	none
COc1cc(OC)c(OC)cc1/C=C1\CCC/C(=C\c2cc(OC)c(OC)cc2OC)C1=O	CSN deneddyl inh 37.3, HNF4A DNA FP 53.9 (no result: TPT1 inh, IDE inh) | CSN deneddyl val 65.8 | MMP2 cntr CSN inactive | Thrombin counter 43.0
CCOC(=O)/C=C(\C)Sc1cc(O)c2ccccc2c1O	CSN deneddyl inh 41.5 (no result: TPT1 inh, IDE inh) | CSN deneddyl val 50.9 | MMP2 cntr CSN 23.9 | Thrombin counter inactive
COc1cccc(-c2cccc3c2NC(=O)C3(C)Cc2cccc(F)c2)c1 (stereo not drawn)	none (no result: TPT1 inh, IDE act, IDE inh)
Brc1ccc(-c2nn3c(-c4ccco4)nnc3s2)o1	CSN deneddyl inh 41.1 | CSN deneddyl val 95.4 | MMP2 cntr CSN inactive | Thrombin counter inactive
COc1cc(/C=C/C=C2/CC/C(=C/C=C/c3ccc(O)c(OC)c3)C2=O)ccc1O	CSN deneddyl inh 115.2 (no result: TPT1 inh, IDE inh) | CSN deneddyl val inactive | MMP2 cntr CSN -40.9 | Thrombin counter 52.0
COc1cc(OC)cc(C(=O)NCC(=O)N2CC=C(c3ccccc3)CC2)c1	none (no result: TPT1 inh, IDE inh)
Cc1cc2c(=Cc3ccc(N(C)C)cc3)c3ccccc3n2[n+]1C	CSN deneddyl inh 86.3 (no result: TPT1 inh, IDE inh) | CSN deneddyl val inactive | MMP2 cntr CSN inactive | Thrombin counter 60.1
Cc1ccc(Cn2ccc(NC(=O)c3cc(-c4ccccc4)on3)n2)cc1	none
O=C(NCC(c1ccco1)N1CCCCC1)c1ccc(S(=O)(=O)Nc2ccccc2)cc1 (stereo not drawn)	none
CCOc1cccc2sc(N(CCN(C)C)C(=O)c3ccc(Br)s3)nc12	none
CCN1C(=O)[C@@H]2[C@@H]3CN(S(=O)(=O)c4ccc(C)cc4)[C@@H](c4cccc5ccccc45)[C@@H]3C(=O)C[C@@H]2C1=O	none (no result: TPT1 inh, IDE act, IDE inh)
O=[N+]([O-])c1ccc(N/N=C/c2sc(N3CCOCC3)nc2-c2ccccc2)c(S(=O)(=O)Nc2ccccc2Cl)c1	CSN deneddyl inh 51.5, HNF4A DNA FP 60.3 (no result: TPT1 inh, IDE inh) | CSN deneddyl val 82.9 | MMP2 cntr CSN inactive | Thrombin counter 36.1
C=CCOC(=O)c1cc(-c2ccc(/C=C3\C(=O)NC(=O)C(C#N)=C3C)o2)ccc1Cl	CSN deneddyl inh 42.9 (no result: TPT1 inh, IDE inh) | CSN deneddyl val 17.9 | MMP2 cntr CSN 24.3 | Thrombin counter inactive
CCOC(=O)C1=CCN(S(=O)(=O)c2ccc(C)cc2)C1c1cccc(Cl)c1 (stereo not drawn)	none (no result: TPT1 inh, IDE act, IDE inh)
CCN(CC)CCOC(=O)c1ccc(N/C=C(/C#N)c2nc(-c3ccc4c(c3)OCO4)cs2)cc1	CSN deneddyl inh 136.8, HNF4A DNA FP 291.9 | CSN deneddyl val inactive | MMP2 cntr CSN inactive | Thrombin counter inactive
COc1ccc(O)c(/C=N/NC(=O)c2c(C)nnn2-c2nonc2N)c1	CSN deneddyl inh 87.8, HNF4A DNA FP 41.4 | CSN deneddyl val inactive | MMP2 cntr CSN 33.3 | Thrombin counter inactive
O=C1NN(c2ccccc2)C(=O)/C1=C/c1ccc(-c2ccc(C(=O)O)cc2)o1	CSN deneddyl inh 35.4 | CSN deneddyl val 59.5 | MMP2 cntr CSN inactive | Thrombin counter inactive
Cc1cc(NS(=O)(=O)c2ccc(Nc3nc(-c4ccc(C)c(C)c4)cs3)cc2)no1	none
